Screening results: PubChem BioAssay, Broad Institute
Hits are enriched below; roughly 3.5% of the tested compounds scored in any of these assays.
PGC1a acetyl inh: inhibitors of PGC1a acetylation signal, primary screen, cell-based, U2OS, AlphaScreen, inhibitor mode; AlphaScreen anti-acetyl-lysine; with virally co-expressed GCN5 acetyltransferase; inhibition, % at 15.6 µM; actives 0.17% (n = 350,000); AID 651687, 2012;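 active = every replicate shows inhibition of at least 40%; inconclusive = mean inhibition at least 40% but some replicate below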;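 note: 0% = neutral control wells and 100% = positive control wells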
FGF22 binding: binders of human FGF22 protein, primary screen, FGF22 synaptogenesis inhibitor project, biophysical, thermal shift, single point. AID 651658, 2012. activity (Tm shift, normalised), % at 9.99 µM. Fibroblast growth factor 22 (Homo sapiens), Q9HCT0. actives 1.5% (n = 340,000). recombinant FGF22 thermal shift, SYPRO orange fluorescence; percent of sucrose octasulfate shift, DMSO zero;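 active = mean Tm shift, scaled 0 neutral to 100 positive control, at about 1.3% or above, every replicate too, limit read from the data; inconclusive = no clear call, values can overlap the other calls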
HIV Env fusion: inhibitors of HIV-1 Env-driven cell-cell fusion, primary screen, HeLa-JRFL effector, CEM21 target cells, luciferase | inhibition, % at 12.3 µM | actives 1.1% (n = 360,000) | AID 651610, 2012;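 active = mean replicate inhibition score of at least 50 and every replicate individually at or above 50; inconclusive = only one of the two criteria met; inactive = mean below 50 and not all replicates reaching 50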;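 note: 0% = plate neutral controls and 100% = maraviroc near 300 nM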
ERAP1 HTS inh: human ERAP1 aminopeptidase inhibitors, primary screen, biochemical, single point, plate reader. Endoplasmic reticulum aminopeptidase 1 (Homo sapiens), Q9NZ08. recombinant ERAP1, Leu-AMC fluorescence, 60 min. actives 0.15% (n = 340,000). inhibition, % at 10.7 µM. AID 652197, 2013;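 active = mean replicate inhibition of at least 30%, or all replicates individually reaching that 30% level; inactive = mean below 30% and not every replicate reaching it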;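 note: 0% = neutral control wells and 100% = L-leucinethiol positive control wells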
Target sequence (Q9NZ08 whole entry, looked up): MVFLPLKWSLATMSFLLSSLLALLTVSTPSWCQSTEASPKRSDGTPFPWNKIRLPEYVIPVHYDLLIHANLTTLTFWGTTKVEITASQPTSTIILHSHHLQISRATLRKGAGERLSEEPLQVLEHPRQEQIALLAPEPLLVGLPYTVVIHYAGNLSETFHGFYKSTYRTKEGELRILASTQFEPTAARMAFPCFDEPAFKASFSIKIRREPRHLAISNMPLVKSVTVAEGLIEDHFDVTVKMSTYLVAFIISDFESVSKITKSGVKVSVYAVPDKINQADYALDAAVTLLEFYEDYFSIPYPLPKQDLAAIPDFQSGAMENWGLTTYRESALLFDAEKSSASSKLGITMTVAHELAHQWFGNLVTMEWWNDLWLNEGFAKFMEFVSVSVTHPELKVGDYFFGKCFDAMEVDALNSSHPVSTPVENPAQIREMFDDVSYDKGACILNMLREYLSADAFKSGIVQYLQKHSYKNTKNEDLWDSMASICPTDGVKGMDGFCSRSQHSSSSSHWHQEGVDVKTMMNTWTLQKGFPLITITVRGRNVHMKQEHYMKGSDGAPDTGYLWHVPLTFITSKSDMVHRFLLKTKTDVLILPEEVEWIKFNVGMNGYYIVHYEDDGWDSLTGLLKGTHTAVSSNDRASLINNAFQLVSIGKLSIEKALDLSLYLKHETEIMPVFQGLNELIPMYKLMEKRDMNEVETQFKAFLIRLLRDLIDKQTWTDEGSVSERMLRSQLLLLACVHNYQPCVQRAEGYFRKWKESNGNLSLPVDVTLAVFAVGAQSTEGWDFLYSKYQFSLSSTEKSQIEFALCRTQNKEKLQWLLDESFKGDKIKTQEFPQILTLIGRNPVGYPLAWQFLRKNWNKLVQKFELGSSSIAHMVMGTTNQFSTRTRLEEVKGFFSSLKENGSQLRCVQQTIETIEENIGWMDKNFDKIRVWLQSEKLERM
Cneo AK release: Cryptococcus neoformans cell lysis inducers, primary screen, AK release luminescence, single concentration. AID 651654, 2012. actives 0.2% (n = 360,000). C. neoformans lysis, adenylate kinase release luminescence, 4 h; normalised: neutral wells 0, clomiphene wells 100. lysis activity, % at 15 µM;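 active = mean lysis activity across replicates of at least 80%, whatever share of replicates individually reach that level; inactive = mean lysis activity below 80%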
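Signal: Adenylate kinase release luminescence | Assay system: Log-phase Cryptococcus neoformans yeast cells | Input: Cells at 5 × 10^6 per mL | Buffer or medium: Fresh YPD growth medium | Compound: Single dose | Schedule: Static 4 h at 37 °C with compound, 1 h detection | Controls: Clomiphene | Read-out: Luminescence rise reflecting yeast cell lysis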
rRNA inh HTS: reduced GFP signal of wild-type E. coli, primary screen, bacterial rRNA inhibitor project, GFP/RFP fluorescence, OD600, single point. E. coli WT GFP vs humanized-ribosome RFP mutants, 24 h; active compounds read low; DMSO median 0, no signal -100. GFP signal change (wild-type ribosome), % (concentration not given with the values). actives 1.6% (n = 350,000);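 active = significant combined selectivity score with lowered wild-type GFP, culture density cut under 30%, mutant RFP and density less affected; inactive = any of these conditions unmet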
Numbers without * were called inactive; ? = inconclusive; . = no result given; ! = a repeat was not active; [ ] = another dose, or the depositor's remark.

SMILES | PGC1a acetyl inh | FGF22 binding | HIV Env fusion | ERAP1 HTS inh | Cneo AK release | rRNA inh HTS
COc1cc(CNCCc2c[nH]c3ccccc23)cc(Cl)c1OCC(N)=O | . | 44* | 0 | 4 | -1 | .
O=C(CSc1nc2sc3c(c2c(=O)n1-c1ccccc1)CCCC3)NCc1ccco1 | -14 | 0 | 66* | -1 | 3 | 0
Cc1ncc(CSc2nnnn2-c2ccccc2)c(N)n1 | -5 | 0 | . | -3 | 4 | -21*
Cc1cc(-c2ccc(S(=O)(=O)N(C)c3ccc(C)c(C)c3)s2)on1 | -31 | 0 | 16 | -4 | -3 | -4
Cc1ccc2ccccc2[n+]1CCCS(=O)(=O)[O-] | -11 | . | . | . | 1 | .
COc1ccc(NC(=O)Nc2ccc3c(c2)C(=O)N([C@@H](C)CO)C[C@@H](C)[C@@H](CN(C)CC2CCCCC2)OCCCC[C@H](C)O3)cc1 | 13 | 1.3* | 12[16.7 µM] | -1 | 1 | 2
COc1ccc([N+](=O)[O-])cc1NC(=O)Cc1ccc(Cl)cc1 | . | . | 34 | . | . | .
Cc1ccc(C(=O)N/N=C/c2cc(Br)ccc2O)cn1 | . | 0 | 29 | -1 | -5 | -14
COc1ccc(C2/C=C\CN(C(=O)C3CC3)[C@H](Cc3ccccc3)C(=O)N2Cc2ccc(F)cc2)cc1 (stereo not given in full) | . | . | . | . | 1 | .
COc1cc(/C=N/n2c(-c3ccccc3)n[nH]c2=S)cc(OC)c1O | 0 | 0 | -5 | 3 | -4 | 5
COc1ccc(/C=N/NC(=O)c2ccc(Cn3cc([N+](=O)[O-])cn3)o2)c(OC)c1C | -15 | . | . | . | . | .
CN1C(=O)c2cc(NC(=O)C3CC3)ccc2OC[C@H]2O[C@@H](CC(=O)Nc3ccccc3F)CC[C@@H]21 | 8 | 0 | . | -1 | . | -2
N#C/C(=C\c1ccc(OCc2ccc(C(=O)O)cc2)cc1)C(=O)NCc1ccccc1 | -7 | 0 | -30 | -12 | 0 | 1
C[C@H]1CN([C@@H](C)CO)C(=O)c2c(c3ccccc3n2C)-c2ccccc2CO[C@@H]1CN(C)S(=O)(=O)c1ccsc1 | 27 | 0 | 39[16.7 µM] | 2 | 0 | 0
C[C@@H]1CN([C@@H](C)CO)C(=O)c2cccc(NC(=O)c3cnccn3)c2O[C@H]1CN(C)Cc1ccc(Cl)c(Cl)c1 | 7 | 0 | 63*[16.7 µM] | 32* | 47 | -18
C[C@H](CO)N1C[C@H](C)[C@@H](CN(C)C(=O)Nc2ccc(C(F)(F)F)cc2)Oc2ccc(NC(=O)Nc3ccccc3)cc2C1=O | -5 | 19*! | 12[16.7 µM] | 1 | 47 | -10
CCC(=O)Nc1ccc(C(=O)Nc2ccc(Br)cc2F)cc1 | . | 43* | -13 | 0 | -1 | 12
Cc1cc(-c2nn(-c3ccccc3F)cc2CN2CCCC(O)C2)c(C)s1 (stereo not given) | 2 | 0 | 11 | 0 | 2 | 3
COC(=O)c1ccccc1NCc1cc(=O)oc2cc(O)c(O)cc12 | . | 0 | -5 | -1 | 0 | -22*
COc1ccc(/C=C/CN2CCCC(CO)(Cc3cccc(Cl)c3)C2)cc1 (stereo not given) | -13 | 0 | 17 | 11 | 4 | -47*
COc1cccc(CNC(=O)COC(=O)c2nc(Cl)c(Cl)c(Cl)c2Cl)c1 | -43 | 0 | . | 2 | -1 | 1
CCCCn1c(SCC(=O)OCC)nc2c1c(=O)[nH]c(=O)n2C | . | 0 | 14 | 4 | -1 | -2
Cc1nc2ncnn2c(C)c1CCC(=O)NCc1ccco1 | 1 | . | 6 | . | -2 | .
CNC[C@H]1Oc2c(NC(=O)Nc3ccc4c(c3)OCO4)cccc2C(=O)N([C@H](C)CO)C[C@@H]1C | -1 | 0 | 64*[16.7 µM] | . | 0 | 0
O=C1N/C(=N/S(=O)(=O)Cc2ccccc2)S/C1=C/c1ccc2c(c1)OCO2 | 7 | 0 | -11 | -1 | 5 | -40*
SMILES | PGC1a acetyl inh | FGF22 binding | HIV Env fusion | ERAP1 HTS inh | Cneo AK release | rRNA inh HTS
O=C(CSc1nc2ccccc2n1Cc1ccc(Cl)cc1)N/N=C/c1ccccc1C(=O)O | . | 0 | 6 | -2 | . | 0
O=C(C1CCCN(c2ncnc3c2nc2n3CCCCC2)C1)N1CCN(c2cccc(Cl)c2)CC1 (stereo not given) | . | -1 | 23 | -1 | 0 | -31
O=C1/C(=C\c2cccc(O)c2)SC(=S)N1Cc1ccccc1 | 8 | 0 | 2 | 2 | 46 | -20*
CCCCCOc1ccc(Br)cc1CSC(=N)N | . | 44* | 16 | -15 | . | -62
Cc1cc(-n2c(C)cc(C(=O)CSc3nnnn3-c3ccccc3)c2C)no1 | -22 | 0 | . | 5 | -2 | -16
Cc1nn(-c2ncc(C(F)(F)F)cc2Cl)c(=O)n1-c1ccc(F)cc1 | 0 | 0 | -14 | 2 | 3 | 9
CCCc1ccc(-c2ccc(-c3noc(-c4ccncc4)n3)cc2)nc1 | 0 | 0 | -5 | 2 | 0 | 4
CC(=O)N(C)C[C@H]1Oc2ncc(C#CCc3ccccc3)cc2C(=O)N([C@H](C)CO)C[C@@H]1C | -20 | 0 | 1[16.7 µM] | 0 | 15 | 2
O=C(Nc1ccc(S(=O)(=O)N2CCN(Cc3ccccc3)CC2)cc1)c1cnccn1 | . | . | 95* | . | 1 | .
Cc1ccc(S(=O)(=O)N2[C@@H](c3ccccc3F)C(C(=O)O)=CC[C@H]2c2cccs2)cc1 | . | 0 | . | 20 | 1 | -16*
O=S(=O)(N(Cc1ccccc1)[C@@H](CO)Cc1ccccc1)N(Cc1ccccc1)[C@@H](CO)Cc1ccccc1 | . | 0 | 71* | 0 | 7 | 3
Nc1ccccc1SC(CC(=O)c1ccccc1)c1cccc([N+](=O)[O-])c1 (stereo not given) | -11 | 0 | -118 | -1 | -1 | -24*
Cc1occc1-c1n[nH]c(=S)n1C | 5 | 43* | -30 | 17 | . | 4
CCOC(=O)C1CCN(C(=O)c2ccc3c(=O)n4nc(Nc5ccccc5OC)sc4nc3c2)CC1 | -13 | 2.4* | -18 | 0 | 0 | 19
O=C(CCCOc1ccc(Cl)cc1Cl)Nc1ccncc1 | 4 | . | . | . | -2 | .
COc1ccc(CCNC(=O)c2cc3c(=O)n4ccccc4nc3n(C3CCCCC3)c2=N)cc1OC | -41 | 0 | 11 | -3 | 1 | -20*
Cc1ccc(-n2ncc(Br)c(Br)c2=O)cc1 | . | . | . | . | -6 | .
Cc1cc(OCC(=O)N(C)Cc2ccccc2)ccc1Cl | . | 0 | -23 | 0 | 0 | -30*
C[C@H]1CN([C@@H](C)CO)C(=O)c2cccc(NS(=O)(=O)c3cn(C)cn3)c2O[C@H]1CN(C)S(=O)(=O)c1ccc(F)cc1 | 8 | 0 | . | 3 | 0 | 1
Cc1ccc([C@@H]2CC=C(C(=O)O)CN2S(=O)(=O)c2ccccc2C)cc1 | . | 0 | -23 | 1 | -1 | -25*
Fc1ccc(N2CCN(Cc3cnc(N4CCOCC4)s3)CC2)cc1 | 8 | 43* | 4 | 5 | . | 12
